# Measurements of several laboratories.
# Protocols differ between the studies behind these lines.
# Target: Dual specificity mitogen-activated protein kinase kinase 3 (MAP2K3, Homo sapiens, UniProt P46734)
# Sequence (P46734 1-347, as in one of the studies): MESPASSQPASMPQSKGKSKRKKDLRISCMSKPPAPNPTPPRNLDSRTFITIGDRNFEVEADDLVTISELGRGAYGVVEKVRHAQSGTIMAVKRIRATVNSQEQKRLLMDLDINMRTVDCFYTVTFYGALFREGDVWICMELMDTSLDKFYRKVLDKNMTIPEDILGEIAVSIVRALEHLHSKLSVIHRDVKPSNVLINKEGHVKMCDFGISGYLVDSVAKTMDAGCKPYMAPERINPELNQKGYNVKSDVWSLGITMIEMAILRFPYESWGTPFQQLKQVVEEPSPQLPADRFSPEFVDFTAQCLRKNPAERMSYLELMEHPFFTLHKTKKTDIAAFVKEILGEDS
Compound,assay,conditions,remaining binding
c1cncc(-c2cccc(Nc3nccc(NC4CCCCC4)n3)c2)c1,"binding, competition with immobilised ligand",10 µM,32%
CN(CCCC(F)(F)F)c1nccc(-c2cnn3ncccc23)n1,binding,1 µM,99%
C[C@H](NC(=O)c1cnc2n1[C@](C)(Cc1ccc(C#N)cc1)C(=O)N2c1cc(Cl)c(F)c(Cl)c1)C(=O)NC1(c2ccccn2)CC1,"cell-free assay, competition with immobilised ligand",1 µM,80%
O=C(NCC1CCOCC1)c1n[nH]cc1NC(=O)c1c(F)cccc1F,"binding, competition with immobilised ligand",1 µM,64%
O=C(NCc1ncc(C(F)(F)F)cc1Cl)c1ccc2c(c1)C1(CCS(=O)(=O)CC1)[C@@H](C1CC1)N2S(=O)(=O)c1ccc(F)cc1,"cell-free assay, competition with immobilised ligand",1 µM,73%
N[C@@H]1CCN(c2nccc(-c3cnn4ncccc34)n2)C1,binding,1 µM,59%
FC(F)(F)c1ccc2c(c1)nc(-c1cccnc1)n2C1CC1,"cell-free assay, competition with immobilised ligand",1 µM,100%
CN(C)c1nccc(-c2cnn3ncccc23)n1,binding,1 µM,51%
O=C(c1ccc(Nc2ncc(Cl)c(-c3ccc(Cl)s3)n2)cc1)N1CCC(N2CCCC2)CC1,"binding, competition with immobilised ligand",1 µM,15%
CO[C@@H](C)c1c(Nc2ccc([C@@H](N(C)C(=O)C3CCS(=O)(=O)CC3)C(F)(F)F)cc2)cnc2cc(Cl)nn12,"cell-free assay, competition with immobilised ligand",1 µM,90%
FC(F)(F)Oc1cccc(-c2cnc3ccc(-c4ccncc4)nn23)c1,"cell-free assay, competition with immobilised ligand",5 µM,35%
Nc1cnc(N2CCc3cc(S(=O)(=O)Nc4c(F)cc(Cl)cc4F)cc(N4CCCC4=O)c32)nc1,"cell-free assay, competition with immobilised ligand",1 µM,100%
C[C@H]1CCN(c2nccc(-c3cnn4ncccc34)n2)C1,binding,1 µM,69%
COc1cnc(Nc2cccc(S(N)(=O)=O)c2)nc1N1CCN(c2ccccc2)CC1,"binding, competition with immobilised ligand",1 µM,79%
C[C@@H](c1ccc(-n2cnc3c(N)ncnc32)cc1)N1CCc2nn(C)c(Cc3ccccc3)c2C1=O,"binding, competition with immobilised ligand",0.1 µM,63%
CN(C)C(=O)Cn1cc(-c2nc([C@@](C)(c3ccc(-c4cnc(N)nc4)cc3)C3CC3)no2)cn1,"cell-free assay, competition with immobilised ligand",1 µM,83%
CN(C)c1nccc(-c2cnc3ncccn23)n1,binding,1 µM,78%
COc1ncc2cc3ccccc3nc2c1C#N,"cell-free assay, competition with immobilised ligand",5 µM,74%
COc1ccnn2ncc(-c3ccnc(N(C)C)n3)c12,binding,1 µM,71%
Cc1cnc(Nc2ccc(C(=O)N3CCC(N4CCCC4)CC3)cc2)nc1-c1cc2ccccc2s1,"binding, competition with immobilised ligand",1 µM,42%
CN(c1nccc(-c2cnn3ncccc23)n1)C1CC1,binding,1 µM,93%
O=C(c1ccc(Nc2ncc(Cl)c(-c3cc4ccccc4s3)n2)cc1)N1CCC(N2CCCC2)CC1,"binding, competition with immobilised ligand",1 µM,43%
